Biological target: Anthrax toxin receptor 2 (Homo sapiens, UniProt P58335, C178A/R40C)
Sequence (P58335 whole entry, looked up, stated change not applied): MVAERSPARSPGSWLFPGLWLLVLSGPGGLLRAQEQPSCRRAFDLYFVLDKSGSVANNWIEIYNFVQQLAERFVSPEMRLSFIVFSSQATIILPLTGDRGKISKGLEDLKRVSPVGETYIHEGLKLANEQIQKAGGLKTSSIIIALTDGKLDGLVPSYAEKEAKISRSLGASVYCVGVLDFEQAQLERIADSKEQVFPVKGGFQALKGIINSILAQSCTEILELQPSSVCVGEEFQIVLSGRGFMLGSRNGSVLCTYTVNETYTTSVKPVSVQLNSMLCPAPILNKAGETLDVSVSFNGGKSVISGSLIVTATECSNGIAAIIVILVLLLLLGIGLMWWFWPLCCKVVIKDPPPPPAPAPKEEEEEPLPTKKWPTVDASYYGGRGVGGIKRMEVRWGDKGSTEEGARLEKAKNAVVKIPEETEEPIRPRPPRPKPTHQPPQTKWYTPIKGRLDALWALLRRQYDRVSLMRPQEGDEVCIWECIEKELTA
Test: Inhibition of AF488-labelled PA binding to AF546- labelled GST-tagged CMG2 R40C/C178A double mutant (unknown origin) expressed in Escherichia coli BL21 DE3 measured after 4 hrs by FRET assay
Settings: not given
For O=C(OC[C@H]1O[C@H](O[C@H]2[C@H](OC(=O)c3ccc(O)c(O)c3O)[C@@H](OC(=O)c3ccc(O)c(O)c3O)[C@H](OC(=O)c3ccc(O)c(O)c3O)O[C@@H]2COC(=O)c2ccc(O)c(O)c2O)[C@H](OC(=O)c2ccc(O)c(O)c2O)[C@@H](OC(=O)c2ccc(O)c(O)c2O)[C@@H]1OC(=O)c1ccc(O)c(O)c1O)c1ccc(O)c(O)c1O, the IC50 was 1160 nM. O=C(OC[C@H]1O[C@H](O[C@H]2[C@H](OC(=O)c3cc(O)c(O)c(O)c3)[C@@H](OC(=O)c3cc(O)c(O)c(O)c3)[C@H](OC(=O)c3cc(O)c(O)c(O)c3)O[C@@H]2COC(=O)c2cc(O)c(O)c(O)c2)[C@H](OC(=O)c2cc(O)c(O)c(O)c2)[C@@H](OC(=O)c2cc(O)c(O)c(O)c2)[C@@H]1OC(=O)c1cc(O)c(O)c(O)c1)c1cc(O)c(O)c(O)c1 gave an IC50 of over 10000 nM. For O=C(OC[C@H]1OC(O)[C@H](OC(=O)c2cc(O)c(O)c(O)c2)[C@@H](OC(=O)c2cc(O)c(O)c(O)c2)[C@H]1OC(=O)c1cc(O)c(O)c(O)c1)c1cc(O)c(O)c(O)c1 (stereo partly drawn), the IC50 was 167 nM. With O=C(OC[C@H]1O[C@H](OC(=O)c2ccc(O)c(O)c2O)[C@@H](OC(=O)c2ccc(O)c(O)c2O)[C@@H](OC(=O)c2ccc(O)c(O)c2O)[C@@H]1OC(=O)c1ccc(O)c(O)c1O)c1ccc(O)c(O)c1O the IC50 was over 10000 nM. In the case of O=C(OC[C@H]1O[C@@H](OC(=O)c2cc(O)c(O)c(O)c2)[C@@H](OC(=O)c2cc(O)c(O)c(O)c2)[C@@H](OC(=O)c2cc(O)c(O)c(O)c2)[C@@H]1OC(=O)c1cc(O)c(O)c(O)c1)c1cc(O)c(O)c(O)c1, the IC50 is reported as 58 nM. For O=C(OC[C@H]1O[C@H](OC(=O)c2cc(O)c(O)c(O)c2)[C@@H](OC(=O)c2cc(O)c(O)c(O)c2)[C@@H](OC(=O)c2cc(O)c(O)c(O)c2)[C@@H]1OC(=O)c1cc(O)c(O)c(O)c1)c1cc(O)c(O)c(O)c1, the IC50 was 100 nM. Compound O=C(O[C@@H]1OC[C@@H](OC(=O)c2ccc(O)c(O)c2O)[C@@H](OC(=O)c2ccc(O)c(O)c2O)[C@H]1OC(=O)c1ccc(O)c(O)c1O)c1ccc(O)c(O)c1O has an IC50 of over 10000 nM. In the case of O=C(OC[C@H]1O[C@@H](OC(=O)c2ccc(O)c(O)c2O)[C@@H](OC(=O)c2ccc(O)c(O)c2O)[C@@H](OC(=O)c2ccc(O)c(O)c2O)[C@@H]1OC(=O)c1ccc(O)c(O)c1O)c1ccc(O)c(O)c1O, the IC50 is reported as 132 nM. Compound O=C(OC[C@H]1O[C@H](O[C@H]2O[C@H](COC(=O)c3cc(O)c(O)c(O)c3)[C@@H](OC(=O)c3cc(O)c(O)c(O)c3)[C@H](OC(=O)c3cc(O)c(O)c(O)c3)[C@H]2OC(=O)c2cc(O)c(O)c(O)c2)[C@@H](OC(=O)c2cc(O)c(O)c(O)c2)[C@@H](OC(=O)c2cc(O)c(O)c(O)c2)[C@@H]1OC(=O)c1cc(O)c(O)c(O)c1)c1cc(O)c(O)c(O)c1 has an IC50 of over 10000 nM. Work on O=C(OCC(OC(=O)c1ccc(O)c(O)c1O)[C@@H]1O[C@H](OC(=O)c2ccc(O)c(O)c2O)[C@H](OC(=O)c2ccc(O)c(O)c2O)[C@H]1OC(=O)c1ccc(O)c(O)c1O)c1ccc(O)c(O)c1O (single isomer, unassigned) yielded an IC50 of over 10000 nM. O=C(OC[C@H]1OC(OC(=O)c2ccc(O)c(O)c2O)[C@H](OC(=O)c2ccc(O)c(O)c2O)[C@@H](OC(=O)c2ccc(O)c(O)c2O)[C@@H]1OC(=O)c1ccc(O)c(O)c1O)c1ccc(O)c(O)c1O (stereo partly drawn) gave an IC50 of 3420 nM. Compound O=C(OC[C@H]1O[C@@H](OC(=O)c2cc(O)c(O)c(O)c2)[C@H](OC(=O)c2cc(O)c(O)c(O)c2)[C@@H](OC(=O)c2cc(O)c(O)c(O)c2)[C@@H]1OC(=O)c1cc(O)c(O)c(O)c1)c1cc(O)c(O)c(O)c1 [PENTAGALLOYL GLUCOSE] has an IC50 of 607 nM. Work on O=C(O[C@H]1OC[C@@H](OC(=O)c2ccc(O)c(O)c2O)[C@@H](OC(=O)c2ccc(O)c(O)c2O)[C@H]1OC(=O)c1ccc(O)c(O)c1O)c1ccc(O)c(O)c1O yielded an IC50 of over 10000 nM. With O=C(OC[C@H]1O[C@H](O[C@H]2O[C@H](COC(=O)c3ccc(O)c(O)c3O)[C@@H](OC(=O)c3ccc(O)c(O)c3O)[C@H](OC(=O)c3ccc(O)c(O)c3O)[C@H]2OC(=O)c2ccc(O)c(O)c2O)[C@@H](OC(=O)c2ccc(O)c(O)c2O)[C@@H](OC(=O)c2ccc(O)c(O)c2O)[C@@H]1OC(=O)c1ccc(O)c(O)c1O)c1ccc(O)c(O)c1O the IC50 was over 10000 nM. Compound O=C(O[C@@H]1OC[C@@H](OC(=O)c2cc(O)c(O)c(O)c2)[C@@H](OC(=O)c2cc(O)c(O)c(O)c2)[C@H]1OC(=O)c1cc(O)c(O)c(O)c1)c1cc(O)c(O)c(O)c1 has an IC50 of over 10000 nM.

Test system: Mus musculus
Test: Inhibition of basic fibroblast growth factor-induced corneal angiogenesis in C57BL/6J mouse assessed as decrease in vessel area at 10 mg/kg administered intraperitoneally measured on 6th postoperative day relative to control
Format: functional
Settings: ip
Summary of the method: (§1)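 C57BL/6J mice given 80 ng bFGF slow-release pellets in the cornea about 1.0 mm from the temporal limbus. Compound diluted 5:1 in saline, 10 mg/kg/day ip. Vehicle is DMSO/NMP/Tween/Cremophor in saline. Vessel area compared with vehicle by t-test (vehicle n = 9, treated n = 10). Body weight followed against vehicle-treated mice.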
O=C(OC[C@H]1O[C@@H](OC(=O)c2cc(O)c(O)c(O)c2)[C@@H](OC(=O)c2cc(O)c(O)c(O)c2)[C@@H](OC(=O)c2cc(O)c(O)c(O)c2)[C@@H]1OC(=O)c1cc(O)c(O)c(O)c1)c1cc(O)c(O)c(O)c1 gave an inhibition in vivo at 10 mg/kg of 20%.

Test system: not listed separately
Test: Toxicity in C57BL/6J mouse assessed as body weight loss at 10 mg/kg, ip
Format: organism-based
Settings: in vivo
Summary of the method: as §1
In the case of O=C(OC[C@H]1O[C@@H](OC(=O)c2cc(O)c(O)c(O)c2)[C@@H](OC(=O)c2cc(O)c(O)c(O)c2)[C@@H](OC(=O)c2cc(O)c(O)c(O)c2)[C@@H]1OC(=O)c1cc(O)c(O)c(O)c1)c1cc(O)c(O)c(O)c1, the Activity is reported as “Non-Toxic”.

Test system: EA.hy 926
Test: Antimigratory activity in human EAhy926 cells measured at 10 mins interval for 12 hrs by time-lapse transmitted light microscopy
Settings: not given
O=C(OC[C@H]1O[C@@H](OC(=O)c2cc(O)c(O)c(O)c2)[C@@H](OC(=O)c2cc(O)c(O)c(O)c2)[C@@H](OC(=O)c2cc(O)c(O)c(O)c2)[C@@H]1OC(=O)c1cc(O)c(O)c(O)c1)c1cc(O)c(O)c(O)c1 showed an IC50 of 365 to 400 nM.

Reference: ChEMBL document CHEMBL4387713, “Galloyl Carbohydrates with Antiangiogenic Activity Mediated by Capillary Morphogenesis Gene 2 (CMG2) Protein Binding” (J Med Chem, 2019)
